Results on 96 compounds are retold here after ChEMBL document CHEMBL4513216, “Probing the Open Global Health Chemical Diversity Library for Multistage-Active Starting Points for Next-Generation Antimalarials” (ACS Infect Dis, 2020).

The series can be described thus: Toxicity liver stage against HepG2, at 10uM. Set-up: test concentration 10 uM, cell line HepG2-A16-CD81EGFP. As to conditions: human, HepG2-A16-CD81EGFP cells; read-out: INHIBITION
Format: cell-based. A digest of the protocol:
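Uninfected HepG2-A16-CD81EGFP cells, 3 × 10^3 per well, 1536-well, plated on prespotted compound at 10 μM final, parasite-free screening media added to match infected plates; puromycin 10 μM positive, DMSO 0.5% negative; run in parallel with 48 h PbLuc assay at 37 °C, 5% CO2; viability by CellTiter-Glo luminescence, normalized to controls.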
Regarding `O=C(c1ccncn1)N1C[C@@H]2CN(Cc3cccnc3)CCO[C@@H]2C1`, the cytotoxicity at 10 µM came to 7.61%. With `O=C(NCCNc1ncccn1)C1CC(=O)N(CC(F)(F)F)C1` (stereo unspecified), the cytotoxicity at 10 µM is -9.02%.

`CC(C)N(C)Cc1nnc2n1CCN(CC1CC1)CC2`: the cytotoxicity at 10 µM was found to be 0.319%. On to `CCC(=O)N1CCCC(C(=O)NCc2noc(Cc3ccccc3)n2)C1` (stereo unspecified), for which the cytotoxicity at 10 µM is -1.15%. For the compound `CC1CCCN(CCNC(=O)c2ccn(-c3ccc(F)cc3)n2)C1` (stereo unspecified), the cytotoxicity at 10 µM is -0.734%. Turning to `Cc1ccc(N2CCCC(N(C)Cc3cc(C)no3)C2)nn1` (stereo unspecified), the cytotoxicity at 10 µM turned out to be 11.9%.

`COc1cccc(NC(=O)NCC(O)c2ccc(F)cc2F)c1` (stereo unspecified): the cytotoxicity at 10 µM is -1.43%.

On to `COC(=O)CCSc1nncn1-c1ccc(OC)nc1`, for which the cytotoxicity at 10 µM is -2.09%. The figure for `Cc1ncc2c(n1)CN(Cc1cn3ccsc3n1)CC2` is -9.06%; for `O=C1CC(c2ccncc2)C2(CCN(Cc3nccs3)CC2)N1` (stereo unspecified) it is 4.8%. The figure for `CCN(Cc1ccoc1)C(=O)NC1CCN(CC=C(C)C)CC1` is -3.89%.

Consider `COCCN1CCN(C(=O)c2ccc(C)cc2F)[C@H]2CS(=O)(=O)C[C@H]21`, for which the cytotoxicity at 10 µM was -11.4%. The figure for `COC[C@@]12CCO[C@@H]1CCN(C(=O)COc1ccc(C)cc1)C2` is 1.39%; for `CCN1CCC2(CC1)OCCN2C(=O)c1cc(Cl)c(OC)c(Cl)c1` it is 9.31%; for `CSc1ncc(CN2C[C@@H]3CC[C@H]2CN(C2CCOCC2)C3)cn1` it is -0.943%.

Regarding `O=C(COc1ccc2c(c1)CCC2)N1CCOCC1c1ncon1` (stereo unspecified), the cytotoxicity at 10 µM is -10.2%. With `c1coc(CN2CC[C@@H]3O[C@@H](COCC4CCOCC4)CC[C@@H]32)c1`, the cytotoxicity at 10 µM is -142%.

On to `Cc1nccc(CNC(=O)Nc2cc(C(F)(F)F)c[nH]c2=O)n1`, for which the cytotoxicity at 10 µM was -1.16%. For the compound `O=C(NCCCO)C1CC(=O)N(c2n[nH]c3cccc(F)c23)C1` (stereo unspecified), the cytotoxicity at 10 µM is -1.07%.

As to `Cc1nc(C)n(CC2CCCCN2CCC(=O)Nc2cc(C)on2)n1` (stereo unspecified), the cytotoxicity at 10 µM was -2.86%.

As to `CN(CCCc1cnn(C)c1)Cc1cc2n(n1)CCNC2`, the cytotoxicity at 10 µM was determined as 11.1%.

In the case of `CCn1nc(C(C)C)cc1C(=O)NCc1nc2ccc(OC)cc2[nH]1`, the cytotoxicity at 10 µM was determined as 4.28%. As to `CSCc1cc(F)ccc1CNC(=O)N1CCCC(CO)C1` (stereo unspecified), the cytotoxicity at 10 µM was determined as 10.3%. As for `NC(=O)c1ccc(C(=O)N2CCCCC2Cn2cccn2)s1` (stereo unspecified), the cytotoxicity at 10 µM was 0.977%. The figure for `CCNC(=O)C1CCCN(c2ccc(C#N)cc2C(F)(F)F)C1` (stereo unspecified) is 1.28%.

Turning to `O=C(COc1cccc(Cl)c1)N1CCOCC1c1ncon1` (stereo unspecified), the cytotoxicity at 10 µM is -12.3%.

Take `Cc1cnc(C(=O)N2CCC(C(=O)c3cc(F)ccc3F)CC2)cn1`: the cytotoxicity at 10 µM is -5.88%. Consider `Cc1csc([C@H]2C[C@H]3CN(Cc4cc(C)on4)CC[C@@H]3O2)n1`, for which the cytotoxicity at 10 µM is -98%. The same measure for `Cn1nccc1NC(=O)CN1CCc2sccc2C1`: 1.09%; for `CC(=O)Nc1nc(C(=O)N2CCCC(n3ccnc3C)C2)cs1` (stereo unspecified): -9.78%. For the compound `Cc1ccc([C@@H]2CN(S(=O)(=O)C(C)C)C[C@H]2N(C)C)cc1`, the cytotoxicity at 10 µM was -0.368%. As for `Clc1cc(N2CCN(C3CCOCC3)CC2)nc2[nH]ccc12`, the cytotoxicity at 10 µM is -3.96%.

For the compound `COc1c(C2CCCN2C(=O)c2ccc3cc[nH]c3c2)c(C)nn1C` (stereo unspecified), the cytotoxicity at 10 µM is -2.74%. The same measure for `N#Cc1cccc(N2CCCC3(CN(C(=O)[C@H]4CCCO4)CCO3)C2)c1` (stereo partly specified): 3.53%; for `CN1CCN(C(=O)c2ccc3c(c2)[nH]c(=O)n3C2CCCC2)CC1`: -42.2%.

With `O=C(NCC(CO)Cc1cccc(OC(F)(F)F)c1)c1cnccn1` (stereo unspecified), the cytotoxicity at 10 µM is 7.66%.

As to `Cc1cccc(CNC(Cc2ccsc2)c2nccs2)n1` (stereo unspecified), the cytotoxicity at 10 µM came out at 2.83%. For `CN(C)c1ccc(C(=O)N2CCCC(n3cccn3)C2)nn1` (stereo unspecified), the cytotoxicity at 10 µM is -4.43%. Consider `CCCN(CCC)c1ncc(S(=O)(=O)c2ccccc2)c(N)n1`, for which the cytotoxicity at 10 µM was -2.26%.

As to `COc1ccc(Cl)cc1S(=O)(=O)N(C)CC(=O)Nc1ccccc1`, the cytotoxicity at 10 µM was -2.76%. Turning to `COc1ncccc1C(=O)NC1(c2cccc(F)c2)CCOCC1`, the cytotoxicity at 10 µM turned out to be 10.9%.

Turning to `CCNC(=O)N1CCC(NC(=O)NCCc2cc3ccccc3o2)C1` (stereo unspecified), the cytotoxicity at 10 µM was -51.8%.

Turning to `COC(=O)C1=C(C)N=C2SCC(=O)N2C1c1cn(C)nc1C` (stereo unspecified), the cytotoxicity at 10 µM was found to be 8.9%.

For `CN(Cc1noc(C2CC2)n1)C1CCN(CCc2cccs2)C1` (stereo unspecified), the cytotoxicity at 10 µM was -5.98%.

On to `O=C(NCCC(O)c1ccccc1)c1ccco1` (stereo unspecified), for which the cytotoxicity at 10 µM was -0.749%. Regarding `CCS(=O)(=O)N(C)C1CCN(Cn2ccc(-c3ccc(F)cc3)n2)CC1`, the cytotoxicity at 10 µM was 1.95%. The same measure for `COCCNC(=O)NCc1cc(-c2ccncc2)n(C2CCCC2)n1`: -8.71%; for `CCNC(=O)N(C)CCCc1n[nH]c(N)c1C#N`: 10.3%; for `CN(C)c1cc(CNC(=O)c2ccc(F)cc2F)ccn1`: -4.82%.

For the compound `O=C(c1cccc(OCc2cscn2)c1)N1CCOCC1`, the cytotoxicity at 10 µM was -6.13%. Take `Cc1cc(NC(C)c2nncn2C2CCCC2)n2nc(C)c(C)c2n1` (stereo unspecified): the cytotoxicity at 10 µM is 13.7%. On to `CC(=O)N1CCC(n2nccc2-c2cnc(NCCO)nc2)CC1`, for which the cytotoxicity at 10 µM was -1%. Turning to `CC(Cn1cccn1)NC(=O)NCCc1cnn(C)c1` (stereo unspecified), the cytotoxicity at 10 µM is -0.0611%.

Take `Cc1cccc(OCCNC(=O)CN2CCN(C)CC2C)c1` (stereo unspecified): the cytotoxicity at 10 µM is -2.66%. As for `COCc1cnc2n1CCN(C(=O)c1cc3ccccc3o1)C2C` (stereo unspecified), the cytotoxicity at 10 µM was -105%.

Consider `Cc1cc(CNc2cncc(C(=O)N(C)C)n2)c2[nH]c(C)c(C)c2c1`, for which the cytotoxicity at 10 µM was -12.2%. For `Cc1ccc(N2CCCC(NCc3ccncc3)C2)nn1` (stereo unspecified), the cytotoxicity at 10 µM turned out to be 2.55%. The figure for `CC(C)Nc1ncnc2c1CCN(C(=O)CN(C)C)CC2` is -70.9%; for `CNS(=O)(=O)Cc1ccc(CNc2cncc(-n3cccn3)n2)cc1` it is -4.66%; for `NS(=O)(=O)c1ccc(CNCC(=O)NCc2ccc(Cl)cc2Cl)cc1` it is -48.6%.

Turning to `c1ccc(OCCN2CCC(n3cncn3)CC2)cc1`, the cytotoxicity at 10 µM is -20.7%. `Cc1nc(CNC(=O)NCC(O)c2ccc(F)c(F)c2)cs1` (stereo unspecified): the cytotoxicity at 10 µM is -3.88%. Consider `CC(C)C(=O)N1CCCc2c(cnn2-c2ccccc2)C1`, for which the cytotoxicity at 10 µM worked out at 11%. For the compound `Cc1cnc(CNC(=O)NC2CCCN(c3ccccc3F)C2)s1` (stereo unspecified), the cytotoxicity at 10 µM was found to be 16.4%. For the compound `CSc1nc2cc(C)n(CC(=O)NC(C)C)c2c(=O)n1CC(C)C`, the cytotoxicity at 10 µM is -4.1%. The figure for `N#Cc1cccc(S(=O)(=O)NC2CCN(CC(F)(F)F)C2)c1` (stereo unspecified) is -1.03%; for `Cn1cc(CN2Cc3c(cnn3C)C(COCC3CC3)C2)cn1` (stereo unspecified) it is -2.8%; for `O=C(NCc1ccccc1OCCO)Nc1ccc2c(c1)CCC2` it is 9.46%. For `Cc1cccc(S(=O)(=O)N2CCCC3(CCCN3S(C)(=O)=O)C2)c1` (stereo unspecified), the cytotoxicity at 10 µM was 7.28%. Turning to `Cc1ccoc1C(=O)NC1CCN(Cc2cccc3c2OCCO3)CC1`, the cytotoxicity at 10 µM was 1.18%. `CS(=O)(=O)CCSCc1ccc(Br)c(F)c1`: the cytotoxicity at 10 µM stood at 0.49%. `CCCSc1nn(CCCN(C)C)c2nc3sc(C)c(CC)c3c(=O)n12`: the cytotoxicity at 10 µM was -3.63%. With `c1ccc2c(N3CCOC(Cn4cccn4)C3)ncnc2c1` (stereo unspecified), the cytotoxicity at 10 µM is -1.04%. For `COc1ccccc1CNC(=O)N1CCN(Cc2cc(C)on2)CC1`, the cytotoxicity at 10 µM is -9.07%. The figure for `CC(C)(C)OC(=O)NCCNC(=O)c1ccc(-c2ccco2)[nH]c1=O` is -13.1%; for `Cc1ncc(C(=O)N2CCOC(C(=O)N3CCCCC3)C2)c(C)n1` (stereo unspecified) it is 1.14%. Take `Cc1ncc2c(n1)CN(CC(=O)Nc1nnc(C)s1)CC2`: the cytotoxicity at 10 µM amounted to 0.153%. Consider `CC(C)CCN(C(=O)c1nc(S(C)(=O)=O)n2ccccc12)C1CC1`, for which the cytotoxicity at 10 µM is -2.63%. As for `CSc1[nH]c(=O)c(C(=O)N2CCCC2c2cccs2)cc1C#N` (stereo unspecified), the cytotoxicity at 10 µM was -3.49%.

With `O=C(O)[C@]12CCCN(Cc3ccoc3)C[C@H]1CN(c1ncccn1)C2`, the cytotoxicity at 10 µM is 7.37%. For the compound `c1ccc(Cc2noc(-c3ccc(NCC4CCCOC4)nc3)n2)cc1` (stereo unspecified), the cytotoxicity at 10 µM is -1.05%. The figure for `O=C(c1c[nH]cn1)N1CCC(F)(F)C2(CCN(c3ncccn3)C2)C1` (stereo unspecified) is 9.76%. As for `O=C(NC1CCCC1)N1CCC2(CC1)CC(Oc1cccnc1)CO2` (stereo unspecified), the cytotoxicity at 10 µM is -5.6%.

For `Cc1nc(CN2CCC(N3CCN(C)C3=O)CC2)no1`, the cytotoxicity at 10 µM was -22%. Consider `CCCN1CCCCC1C(=O)Nc1ccc(-c2nnc[nH]2)cc1` (stereo unspecified), for which the cytotoxicity at 10 µM worked out at 4.64%. For `CCn1cc(CN2CCN(C)C3(CCC(=O)N(CC4CC4)CC3)C2)cn1` (stereo unspecified), the cytotoxicity at 10 µM is -0.764%. Take `OC(COCc1ccco1)CSc1nnc2ccccn12` (stereo unspecified): the cytotoxicity at 10 µM came out at 3.55%. Turning to `CCC(CC)S(=O)(=O)NC(=O)c1ccc2c(c1)ncn2C`, the cytotoxicity at 10 µM is -6.58%. With `CNc1nc2cn(-c3cccc(OC)c3)c(=O)c-2c[nH]1`, the cytotoxicity at 10 µM was found to be 6.04%. `CN(C)C(=O)c1csc(-c2ccoc2)n1`: the cytotoxicity at 10 µM is -1.13%.

On to `CCN(Cc1ccccc1)C(=O)c1cc(C2CCCN2C)ccn1` (stereo unspecified), for which the cytotoxicity at 10 µM is -14.2%. Take `CN1C(=O)C[C@@H]2[C@@H]1CCN2C(=O)c1ccc[nH]1`: the cytotoxicity at 10 µM was -14.8%. With `CCN1CCn2c(C)cnc2C12CCN(C(=O)CC(C)C)CC2`, the cytotoxicity at 10 µM was -5.93%. For the compound `COc1ccc(CN2CCC[C@H]2c2nc(-c3cncnc3N)no2)cc1`, the cytotoxicity at 10 µM is -57%. For the compound `CCCS(=O)(=O)NCC1CCOc2ccccc2C1` (stereo unspecified), the cytotoxicity at 10 µM is -6.92%.

Consider `CN1CC(C(=O)NCCOc2ccc3c(c2)OCO3)CC1=O` (stereo unspecified), for which the cytotoxicity at 10 µM is -4.35%.
